Screening data from PubChem BioAssay.
Shown are actives, neighbours in structure and some others; about 1.8% of the full set was active somewhere.
Apaf-1 inh: inhibitors of human Apaf-1 apoptosome, primary screen, biochemical, DEVD-Rh110 fluorescence, uHTS. reconstituted apoptosome caspase-3 activity. 330,000 tested, 0.71% active. Apoptotic protease-activating factor 1 (Homo sapiens), O14727. inhibition, % at 20 µM; active means inhibition of at least 40% at 20 µM
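System: reconstituted apoptosome with Apaf-1, cytochrome c, caspase-9, procaspase-3, dATP; Signal: Rh110 fluorescence intensity; Schedule: 30 min compound preincubation, 50 min activation, room temperature; Reagent: cytochrome c trigger plus (Z-DEVD)2-Rh110 caspase-3 substrate.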
proCasp7 act: procaspase-7 activators, primary screen, counter-screen for procaspase-3 activator project, biochemical, absorbance, HTS, human; recombinant procaspase-7, Ac-DEVD-pNA absorbance 405 nm; D23A/D198A/D206A triple mutant, cannot self-cleave; scale: DMSO 0, 5 µM enzyme 100; activation, % at 8.5 µM; 330,000 tested, 0.093% active; AID 463210, 2010;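 active means percent activation above the screen-wide mean plus 3 SD, cut at about 25% in these data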
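Assay system: Uncleavable procaspase-7 mutant enzyme / Input: 2 µM procaspase-7 mutant as dispensed / Dosing: single nominal 8.5 µM compound dose, 0.8% DMSO final / Timing: 1 h enzyme–compound preincubation and 2 h substrate reaction, both 25 °C / Detection: p-Nitroaniline absorbance at 405 nm, read at 0 and 120 min / Replication: singlicate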
EBNA-1 inh: EBNA-1 DNA-binding inhibitors, primary screen, biochemical, fluorescence polarization. inhibition, % at 14.8 µM. 300,000 tested, 0.34% active. AID 1950, 2009; in the data active means inhibition above about 28%
ZTA DNA inh: counter-screen for EBNA-1 inhibitors: inhibitors of Epstein-Barr virus ZTA | P03206 | 320,000 tested, 0.15% active | ZTA-DNA binding, fluorescence polarization | AID 2234 | inhibition, % at 11 µM; in the data active means inhibition above about 33%
procasp3 activ: activators of human procaspase-3 D3A mutant, primary screen, biochemical, absorbance, PC-3 D3A mutant, single concentration; Caspase-3 (Homo sapiens), P42574; recombinant procaspase-3 D3A, Ac-DEVD-pNA absorbance 405 nm; activation, % at 8.5 µM; 330,000 tested, 0.11% active; AID 463141, 2010;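 active means activation above the mean of all tested compounds plus 3 SD, cut at about 21% in these data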
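Assay system – Procaspase-3 D3A mutant, all three cleavage aspartates alanine · Controls – DMSO-only low control, 5 µM PC-3 D3A high control · Schedule – 1 h compound preincubation, 2 h substrate hydrolysis at 25 °C · Signal – 405 nm absorbance of p-nitroaniline, reads at 0 and 120 min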
GSTO1 counter: inhibitors of recombinant GSTO1, primary screen, counter-screen for RBBP9 inhibitor project, biochemical, fluorescence polarization. Glutathione S-transferase omega-1 (Homo sapiens), P78417. activity-based probe fluorescence polarization. inhibition, % at 5.96 µM. 300,000 tested, 1.1% active. AID 1974, 2009;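 active means inhibition above the campaign mean inhibition plus 3 SD, cut at about 35% in these data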
GSTO1 inh conf: GSTO1 inhibitor hit confirmation, counter-screen for RBBP9 inhibitor project, biochemical, fluorescence polarization, triplicate | shares compounds with GSTO1 counter | AID 2176, 2009 | recombinant GSTO1, probe fluorescence polarization | inhibition, % at 5.96 µM | 2,400 tested, 54% active;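 active means inhibition above the primary screen's cutoff, its mean inhibition plus 3 SD, cut at about 35% in these data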;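 further: loss of polarization as inhibitors block binding of rhodamine sulfonate ester activity probe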
GSTO1 recomb ABPP: inhibitors of purified human GSTO1, late-stage follow-up, biochemical, gel ABPP, SE-Rh probe, percent inhibition; recombinant GSTO1, gel ABPP SE-Rh probe fluorescence; 130 tested, 30% active; shares compounds with GSTO1 counter; inhibition, % at 1 µM;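 active means inhibition of the enzyme GSTO1 above about 75%, limit read from the data; inactive means inhibition below that limit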
Numbers stand for hits; 0 = inactive; - = no result given.

SMILES	Apaf-1 inh	proCasp7 act	EBNA-1 inh	ZTA DNA inh	procasp3 activ	GSTO1 counter	GSTO1 inh conf	others
O=C(O)c1cc(N/N=C/c2ccc(N3CCOCC3)s2)ccc1Cl	0	0	0	0	0	39	0
COc1ccc(C(=O)[C@@H]2CC[C@](C)(C(=O)O)C2(C)C)cc1	0	0	0	0	0	0	-
COc1cc(CNc2ccc(N3CCCC3)cc2)cc(Cl)c1OC	0	0	111	127	0	59	57
CCCc1ccccc1OCCNS(=O)(=O)c1cc2c(cc1C)OCC(=O)N2	0	0	0	0	0	43	0
CCCNC1=C(N(C(C)=O)c2cccc(F)c2)C(=O)c2ccccc2C1=O	-	0	0	0	0	55	41
CCOC(=O)c1[nH]c2ccc(OC)cc2c1NC(=O)CN1CCc2ccccc2C1	0	0	0	0	0	51	0
CCOc1ccc(/C(O)=C2/C(=O)C(=O)N(c3cc(C)on3)C2c2ccc(C(=O)OC)cc2)cc1 (configuration not stated)	0	0	0	0	0	44	0
Cc1cc(C)c(NC(=O)CN(C)C(=O)c2ccc(OCc3ccccc3)cc2)c(C)c1	0	0	-	0	0	-	-
C=CCOc1ccc(/C=C/C(=O)N2CCCN(S(=O)(=O)c3c(C)noc3C)CC2)cc1	0	-	-	-	-	-	-
C=CCn1c(SCC(=O)c2ccc(O)c(O)c2)nnc1-c1ccccc1OC	0	0	0	0	0	41	0
O=C(O)/C=C/C(=O)Nc1ccc(O)cc1	0	0	0	0	0	59	0
CCCOC(=O)CSC1=C(C#N)C(c2ccccc2OCC)C(C#N)C(=O)N1 (configuration not stated)	0	0	0	0	0	71	0
Cc1c(C(c2cccc([N+](=O)[O-])c2O)c2c(C)n(C)n(-c3ccccc3)c2=O)c(=O)n(-c2ccccc2)n1C	0	0	0	0	0	0	-
O=C(NC(=S)NC1CCS(=O)(=O)C1)c1ccccc1 (configuration not stated)	0	0	0	0	0	0	-
COc1ccccc1-c1nnc(SCC(=O)NNC(=O)c2ccccc2F)n1C	0	0	-	0	0	-	-
O=C(O)c1ccccc1-c1ccc(/C=C/c2cc(C(F)(F)F)[nH]c(=O)n2)o1	0	-	-	-	-	-	-
Fc1cccc(NC(=S)Nc2cccnc2)c1	0	0	0	0	0	0	-
O=[N+]([O-])c1ccc(/C=[N+](\[O-])[C@@H]2CCCC[C@@H]2/[N+]([O-])=C/c2ccc([N+](=O)[O-])o2)o1	0	0	0	0	0	40	0
Cc1ccc(-c2csc3ncn(CC#N)c(=O)c23)cc1	0	0	0	0	0	0	-
CCOc1ccc(C(C)C)cc1S(=O)(=O)N1CCN(C(=O)c2ccco2)CC1	0	0	0	0	0	0	-
COC(=O)c1ccc(C(=O)N(Cc2ccccc2)c2ccccc2)cc1	0	0	0	0	0	0	-
Cc1onc(-c2ccccc2)c1C(=O)Nc1sc2c(c1C#N)CCC(C)C2 (configuration not stated)	0	0	0	0	0	0	-
Cc1ccsc1C(=O)OCC(=O)NC1CCCC(C)C1C (configuration not stated)	0	0	-	-	0	-	-
CCOc1cc(Br)c(/C=C2/C(=O)N(C)C(=S)N2CC(=O)OC)cc1OC	0	0	0	0	0	0	-
O=C(CCl)N(Cc1ccccc1)c1ccccc1	0	0	0	0	0	93	96	GSTO1 recomb ABPP=0
SMILES	Apaf-1 inh	proCasp7 act	EBNA-1 inh	ZTA DNA inh	procasp3 activ	GSTO1 counter	GSTO1 inh conf	others
CCN1c2ccccc2N(C)C1(C)c1ccccc1 (configuration not stated)	-	0	0	0	0	55	37
CCOc1cc(/C=N/NC(=O)c2cc(C)n(-c3ccc(F)cc3)c2C)ccc1O	0	0	0	0	0	0	-
CCCOc1ccc(/C(O)=C2/C(=O)C(=O)N(c3cc(C)on3)C2c2ccc(C(=O)OC)cc2)cc1 (configuration not stated)	0	0	0	0	0	0	-
CCOC(=O)C1CCCN(c2c(NCCN3CCCCC3CC)c(=O)c2=O)C1 (configuration not stated)	0	0	0	0	0	58	0
O=C1/C(=N\S(=O)(=O)c2cccs2)C([n+]2ccccc2)=C([O-])c2ccccc21	0	0	0	0	0	92	86
O=C1C=C(NCCN2CCOCC2)C(=O)c2cnccc21	-	0	0	0	0	84	82
CCN1C(=O)N(c2cccc3ccccc23)C(C)=CC1(C)C	0	0	0	0	0	0	-
CC12CCC(C(=O)N(CC3CO3)C1=O)C2(C)C (configuration not stated)	0	0	0	0	0	61	77	GSTO1 recomb ABPP=0
O=C(NCCCO)C(=O)NCC1OCCCN1S(=O)(=O)c1cccs1 (configuration not stated)	0	0	0	0	0	0	-
O=C1CCCC2=C1C(c1ccco1)Nc1ccc3ccccc3c12 (configuration not stated)	0	0	0	0	0	38	0
CSc1cccc(NS(=O)(=O)c2cn(C)cn2)c1	0	0	0	0	0	0	-
Cc1ccc(O)c(O)c1	0	0	0	0	0	55	0
Cc1cc(NS(=O)(=O)c2ccc(NC(=O)Cc3cccs3)cc2)no1	0	0	0	0	0	0	-
O=C(CCl)N(Cc1cc(=O)[nH]c2ccccc12)c1ccccc1	0	0	0	0	0	85	92	GSTO1 recomb ABPP=0
CN1C(=O)N(C)C2(c3ccccc3)NC(=O)NC12c1ccccc1 (configuration not stated)	0	0	0	0	0	0	-
CC1CC(=O)c2c(cc3c(-c4c(O)cc(O)c5c(O)c6c(cc45)OC(C)CC6=O)c(O)cc(O)c3c2O)O1 (configuration not stated)	62	0	0	0	0	62	73
C[C@@H]1O[C@@H](Oc2c(-c3cc(O)c(O)c(O)c3)oc3cc(O)cc(O)c3c2=O)[C@H](O)[C@H](O)[C@H]1O	0	0	0	0	0	54	0
COc1ccc(S(=O)(=O)Oc2ccc3ccccc3c2)cc1	0	0	0	0	0	0	-
COc1ccccc1NS(=O)(=O)c1ccc2nc(CCl)[nH]c2c1	0	0	0	0	0	85	91	GSTO1 recomb ABPP=0
O=C(O)c1ccccc1C(=O)NNc1ccc(Cl)cc1Cl	0	0	0	0	0	0	-
CC(=O)NCCc1cnc[nH]1	0	0	0	0	0	47	0
O=S(=O)(O)c1cc(O)ccc1O	0	0	0	0	0	0	-
